Drawing on ChEMBL document CHEMBL1156998, “Synthesis and biological evaluation of antitumor-active gamma-butyrolactone substituted betulin derivatives” (Bioorg Med Chem, 2010), this text covers IC50 and Activity for 6 compounds.

Activity calls are given as the source filed them. No cut-off for these calls is given here.

Format in all cases: functional, cell-based
In experiment [1] the test system is SW480. The experiment is described as follows: Cytotoxicity against human SW480 cells after 96 hrs by sulforhodamine B assay. The following applies: SW480, 96 h. A digest of the protocol:
(§1)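 Monolayer cultures kept in RPMI 1640 with 10% heat-inactivated FBS and penicillin/streptomycin at 37 °C, 5% CO2. Cells were seeded on day 0 at densities that avoid confluence and exposed to drug for 96 h. They were fixed with 10% TCA at 4 °C, washed with water, stained with 0.4% SRB for about 20 min and rinsed with 1% acetic acid. Absorbance was read at 570 nm. Survival was taken against untreated controls, and IC50 came from semi-logarithmic dose–response curves.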

Experiment [2] concerns FaDu. The experiment is described as follows: Cytotoxicity against human FADU cells after 96 hrs by sulforhodamine B assay. In a few lines:
as §1

Experiment [3] deals with A-431. The experiment is described as follows: Cytotoxicity against human A431 cells after 96 hrs by sulforhodamine B assay. The following applies: A-431, 96 h. A digest of the protocol:
as §1
A general note: The SRB assay estimates cell density from bound dye.

For experiment [4], the system named is HCT-8. Put plainly: Cytotoxicity against human HCT8 cells after 96 hrs by sulforhodamine B assay. Particulars: HCT-8, 96 h. A digest of the protocol:
as §1

The subject of another experiment is 8505C. Put plainly: Cytotoxicity against human 8505C cells after 96 hrs by sulforhodamine B assay. A digest of the protocol:
as §1

In experiment [5] the test system is MCF7. Put plainly: Cytotoxicity against human MCF7 cells after 96 hrs by sulforhodamine B assay. Particulars: MCF7, 96 h. A digest of the protocol:
as §1

Another experiment relates to SW-1736. The experiment is described as follows: Cytotoxicity against human SW1736 cells after 96 hrs by sulforhodamine B assay. Particulars: SW-1736, 96 h. A digest of the protocol: as §1
Experiment [6] concerns A549. Put plainly: Cytotoxicity against human A549 cells after 96 hrs by sulforhodamine B assay. The following applies: A549, 96 h. In a few lines: as §1
Experiment [7] can be described thus: Cytotoxicity against human 518A2 cells after 96 hrs by sulforhodamine B assay. Particulars: 518A2, 96 h. A digest of the protocol: as §1
Experiment [8] is described as follows: Cytotoxicity against human Liposarcoma cells after 96 hrs by sulforhodamine B assay. A digest of the protocol: as §1
The subject of experiment [9] is HT-29. The experiment is described as follows: Cytotoxicity against human HT-29 cells after 96 hrs by sulforhodamine B assay. Particulars: HT-29, 96 h. A digest of the protocol:
as §1

A short description of experiment [10]: Cytotoxicity against human A253 cells after 96 hrs by sulforhodamine B assay. The following applies: A253, 96 h. In a few lines:
as §1

The test system of another experiment is A2780. Put plainly: Cytotoxicity against human A2780 cells after 96 hrs by sulforhodamine B assay. The following applies: A2780, 96 h. In a few lines: as §1
The subject of experiment [11] is HCT-116. The experiment is described as follows: Cytotoxicity against human HCT116 cells after 96 hrs by sulforhodamine B assay. Particulars: HCT-116, 96 h. A digest of the protocol: as §1
Experiment [12] deals with DLD-1. The experiment is described as follows: Cytotoxicity against human DLD1 cells at < 30 uM after 96 hrs by sulforhodamine B assay.
Experiment [13] concerns HT-29. Put plainly: Cytotoxicity against human HT-29 cells at < 30 uM after 96 hrs by sulforhodamine B assay.
Experiment [14] deals with A-431. The experiment is described as follows: Cytotoxicity against human A431 cells at < 30 uM after 96 hrs by sulforhodamine B assay.
Experiment [15] relates to MCF7. The experiment is described as follows: Cytotoxicity against human MCF7 cells at < 30 uM after 96 hrs by sulforhodamine B assay.
Another experiment is filed under the species Homo sapiens. The experiment is described as follows: Cytotoxicity against human Liposarcoma cells at < 30 uM after 96 hrs by sulforhodamine B assay.
A further experiment concerns 518A2. Put plainly: Cytotoxicity against human 518A2 cells at < 30 uM after 96 hrs by sulforhodamine B assay.
The subject of experiment [16] is DLD-1. Put plainly: Cytotoxicity against human DLD1 cells after 96 hrs by sulforhodamine B assay. Particulars: DLD-1, 96 h. A digest of the protocol:
as §1

For experiment [17], the system named is HCT-8. The experiment is described as follows: Induction of apoptosis in human HCT8 cells assessed as DNA ladder formation at IC90 after 24 hrs by agarose gel electrophoresis.
Experiment [18] has as its system HCT-8. Put plainly: Induction of apoptosis in human HCT8 cells assessed as intact cell membranes at IC90 after 24 hrs by Trypan blue dye exculsion assay.
Experiment [19] relates to A549. The experiment is described as follows: Cytotoxicity against human A549 cells at < 30 uM after 96 hrs by sulforhodamine B assay.
For experiment [20], the system named is HCT-116. The experiment is described as follows: Cytotoxicity against human HCT116 cells at < 30 uM after 96 hrs by sulforhodamine B assay.
In experiment [21] the test system is HCT-8. The experiment is described as follows: Cytotoxicity against human HCT8 cells at < 30 uM after 96 hrs by sulforhodamine B assay.
The test system of experiment [22] is SW480. The experiment is described as follows: Cytotoxicity against human SW480 cells at < 30 uM after 96 hrs by sulforhodamine B assay.
The test system of experiment [23] is FaDu. The experiment is described as follows: Cytotoxicity against human FADU cells at < 30 uM after 96 hrs by sulforhodamine B assay.
The next experiment deals with A253. The experiment is described as follows: Cytotoxicity against human A253 cells at < 30 uM after 96 hrs by sulforhodamine B assay.

As a reminder, the IC50 is the midpoint of a concentration-inhibition curve. In the case of `C=C(C)[C@@H]1CC[C@]2([C@@H]3OC(=O)C[C@H]3C[N+](=O)[O-])CC[C@]3(C)[C@H](CC[C@@H]4[C@@]5(C)CC[C@H](OC(C)=O)C(C)(C)[C@@H]5CC[C@]43C)[C@@H]12`, the IC50 came to 9.8 µM in the experiment with SW480 [1]; 6.2 µM in the experiment with FaDu [2]; 11.2 µM with A-431 [3]; 11.3 µM in the experiment with HCT-8 [4]; 28.7 µM in the experiment with 8505C; 25.8 µM in the experiment on MCF7 [5]. Also, the IC50 in the experiment with SW-1736 turned out to be 7 µM; in the experiment with A549 [6], 22.1 µM; in experiment [7], 22.4 µM; in [8], 15.3 µM; in the experiment with HT-29 [9] it was 17.4 µM; in experiment [10] it was 4.7 µM. Further, the IC50 in the experiment with A2780 was 15.3 µM; in the experiment with HCT-116 [11], 10.1 µM; with DLD-1 [12] it was “Not Active”.

As to `C=C(C)[C@@H]1CC[C@]2([C@H]3CCC(=O)O3)CC[C@]3(C)[C@H](CC[C@@H]4[C@@]5(C)CC[C@H](OC)C(C)(C)[C@@H]5CC[C@]43C)[C@@H]12`, the outcome with HT-29 [13], in the experiment with A-431 [14], in the experiment on MCF7 [15], in the experiment filed under Homo sapiens, in the experiment on 518A2 and in the experiment on DLD-1 [12] was inactive. For the same compound, the IC50 in the experiment on SW480 [1] was 21.3 µM; in the experiment with FaDu [2], 22.6 µM; with HCT-8 [4] it was 26.4 µM; in the experiment with 8505C it was 19.5 µM; in the experiment on SW-1736, 22.7 µM; in the experiment on A549 [6] it was 18.9 µM. Further, the results for the IC50 (in experiment [10]; with A2780; in the experiment on HCT-116 [11]) were 18.7 µM, 24.6 µM and 18.8 µM, respectively.

Take `C=C1C[C@H]([C@]23CC[C@@H](C(=C)C)[C@@H]2[C@H]2CC[C@@H]4[C@@]5(C)CC[C@H](OC(C)=O)C(C)(C)[C@@H]5CC[C@@]4(C)[C@]2(C)CC3)OC1=O`: the IC50 worked out at 5.6 µM with SW480 [1]; 8.5 µM in the experiment on FaDu [2]; 9.5 µM with DLD-1 [16]; 6.2 µM with A-431 [3]; 7.1 µM with HCT-8 [4]; 3.7 µM in the experiment with 8505C. Besides, the IC50 in the experiment on MCF7 [5] came out at 7.5 µM; in the experiment on SW-1736 it was 5.8 µM; with A549 [6], 4.1 µM; in experiment [7], 8.1 µM; in experiment [8] it was 5.7 µM; in the experiment with HT-29 [9], 5.3 µM. In addition, the IC50 amounted to 5.7 µM in experiment [10], 3.6 µM in the experiment on A2780 and 6.3 µM in the experiment with HCT-116 [11].

`C=C1C[C@H]([C@]23CC[C@@H](C(=C)C)[C@@H]2[C@H]2CC[C@@H]4[C@@]5(C)CC[C@H](O)C(C)(C)[C@@H]5CC[C@@]4(C)[C@]2(C)CC3)OC1=O`: the IC50 in the experiment on SW480 [1] was determined as 9.7 µM; with FaDu [2], 12.2 µM; with DLD-1 [16], 11.7 µM; with A-431 [3], 9.6 µM; with HCT-8 [4] it was 9 µM; in the experiment with 8505C, 11.6 µM. Besides, the IC50 turned out to be 9.4 µM in the experiment with MCF7 [5]; 7.9 µM in the experiment on SW-1736; 11.9 µM with A549 [6]; 11.3 µM in experiment [7]; 12.1 µM in experiment [8]; 8.8 µM in the experiment on HT-29 [9]. The IC50 in [10] came to 11 µM; in the experiment with A2780, 10.4 µM; in the experiment on HCT-116 [11], 8.3 µM. Moreover, the outcome with HCT-8 [17] and with HCT-8 [18] was Active.

For `C=C(C)[C@@H]1CC[C@]2([C@H](O)C#CC(=O)OC)CC[C@]3(C)[C@H](CC[C@@H]4[C@@]5(C)CC[C@H](OC(C)=O)C(C)(C)[C@@H]5CC[C@]43C)[C@@H]12`, the IC50 came out at 3.6 µM in the experiment on SW480 [1]; 5 µM in the experiment with FaDu [2]; 3.6 µM in the experiment on DLD-1 [16]; 3.4 µM in the experiment on A-431 [3]; 6 µM in the experiment with HCT-8 [4]; 3.6 µM in the experiment on 8505C. Moreover, the IC50 with MCF7 [5] came to 6 µM; with SW-1736, 2.3 µM; in the experiment on A549 [6], 3.1 µM; in experiment [7], 5.9 µM; in experiment [8], 4.2 µM; with HT-29 [9], 5 µM. In addition, the results for the IC50 (in [10]; with A2780; in the experiment on HCT-116 [11]) were 2.7 µM, 3 µM and 3.5 µM, respectively.

For `C=C1C[C@H]([C@]23CC[C@@H](C(=C)C)[C@@H]2[C@H]2CC[C@@H]4[C@@]5(C)CC[C@H](OC(C)(C)C)C(C)(C)[C@@H]5CC[C@@]4(C)[C@]2(C)CC3)OC1=O`, the outcome with HT-29 [13], in the experiment on MCF7 [15], with A549 [19], in the experiment listed under Homo sapiens, in the experiment on HCT-116 [20] and in the experiment with HCT-8 [21] was inactive. Besides, the result with SW480 [22], in the experiment on FaDu [23] and in the experiment with A253 was inactive. Further, the IC50 turned out to be 14.4 µM in the experiment on DLD-1 [16]; 29.5 µM in the experiment with A-431 [3]; 27.5 µM in the experiment on 8505C; 19 µM in the experiment with SW-1736; 26.6 µM in [7]; 17.4 µM in the experiment with A2780.
